Experimental data taken from ChEMBL document CHEMBL4699542, “Design and synthesis of novel methoxypyridine-derived gamma-secretase modulators” (Bioorg Med Chem, 2020).
In brackets after ≈: the same amount, converted by molar mass.

How the values were obtained:
[1] = Ratio of drug level in brain to plasma of transgenic J20 mouse overexpressing human APP at 100 mg/kg, po administered via gavage for 3 consecutive days and measured after 4 hrs post last dose on day 3 by HPLC-MS/MS analysis; assay type: ADME, organism-based; conditions: 72 h, time 3 day
Method in brief: (§1)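 Female J20 mice, 5–6 months old (n=5/dose), dosed by oral gavage once daily for 3 days in 5% NMP/95% PEG300 vehicle. Sacrificed 4 h after the day-3 dose. Plasma and brain drug levels measured by LC-MS/MS (LLOQ 1 ng/mL plasma, 5 ng/g brain). Ratio = brain level/plasma level.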

[2] = Ratio of drug concentration in CD-1 mouse brain to plasma at 5 mg/kg, po measured after 1 hr; assay type: ADME, organism-based
Method in brief: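 Male CD-1 mice dosed once iv (1 mg/kg) or by oral gavage (5 mg/kg). Brain and plasma collected 1 h post dose (n=3/timepoint). Drug levels by HPLC/MS/MS; brain/plasma ratio calculated from these levels.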

[3] = In vivo modulation of gamma secretase in transgenic J20 mouse overexpressing human APP assessed as reduction in plasma amyloid beta40 level at 25 mg/kg, po administered via gavage for 3 consecutive days and measured after 4 hrs post last dose on day 3 by meso scale discovery relative to control; assay type: functional; parameters: scale not given: the % may be the effect or the level left; conditions: time 3 day
Method in brief: (§2)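 Female J20 mice, 5–6 months old (n=5/dose), dosed orally at 25, 50 or 100 mg/kg or with vehicle (5% NMP/95% PEG300) for 3 consecutive days. Plasma was taken 4 h after the final dose. Aβ38/40/42 measured by Meso Scale multiplex immunoassay, with % reduction relative to vehicle. Mean ± SEM, ANOVA.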

Gamma-secretase [4] = test: Modulation of gamma secretase in human SH-SY5Y cells overexpressing wild type APP751 assessed as effect on amyloid beta42 level by meso scale discovery; assay type: cell-based
[5] = In vivo modulation of gamma secretase in transgenic J20 mouse overexpressing human APP assessed as reduction in plasma amyloid beta42 level at 25 mg/kg, po administered via gavage for 3 consecutive days and measured after 4 hrs post last dose on day 3 by meso scale discovery relative to control; assay type: functional; parameters: scale not given: the % may be the effect or the level left; conditions: time 3 day; method in brief: as §2
[6] = Ratio of drug level in brain to plasma of transgenic J20 mouse overexpressing human APP at 25 mg/kg, po administered via gavage for 3 consecutive days and measured after 4 hrs post last dose on day 3 by HPLC-MS/MS analysis; assay type: ADME, organism-based; conditions: 72 h, time 3 day; method in brief: as §1
[7] = Tmax in CD-1 mouse at 5 mg/kg, po administered as single dose measured up to 24 hrs; assay type: ADME, organism-based; conditions: in vivo
Method in brief: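 Male CD-1 mice, 6–8 weeks old, single oral gavage dose in 5% NMP/95% PEG300. Plasma (K3EDTA, retro-orbital, under isoflurane) taken at 0.25, 0.5, 1, 2, 4, 8 and 24 h, n=3/timepoint, analysed by HPLC/MS/MS. Non-compartmental extravascular analysis (Model 200); Tmax taken directly from the data.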

[8] = Kinetic aqueous solubility of the compound in pH 7.4 PBS buffer by UV/Visible absorbance analysis; assay type: physicochemical; conditions: read-out: Kinetic_solubility
Method in brief: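 Kinetic solubility determined in PBS at pH 7.4 by UV/Vis absorbance, reported in μM.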

[9] = In vivo modulation of gamma secretase in transgenic J20 mouse overexpressing human APP assessed as reduction in plasma amyloid beta38 level at 100 mg/kg, po administered via gavage for 3 consecutive days and measured after 4 hrs post last dose on day 3 by meso scale discovery relative to control; assay type: functional; parameters: scale not given: the % may be the effect or the level left; conditions: time 3 day; method in brief: as §2
[10] = Volume of distribution at steady state in CD-1 mouse at 1 mg/kg, iv administered as single dose measured up to 24 hrs; assay type: ADME, organism-based; conditions: in vivo
Method in brief: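 Male CD-1 mice, 6–8 weeks old, single tail-vein dose in 3% NMP/45% PEG300/12% ethanol/40% sterile water. Retro-orbital plasma (K3EDTA) taken at 0.083, 0.25, 0.5, 1, 2, 4, 8 and 24 h, n=3/timepoint, analysed by HPLC/MS/MS. Non-compartmental analysis (Model 201, uniform weighting); Tmax read directly from the data.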

[11] = In vivo modulation of gamma secretase in transgenic J20 mouse overexpressing human APP assessed as reduction in plasma amyloid beta40 level at 50 mg/kg, po administered via gavage for 3 consecutive days and measured after 4 hrs post last dose on day 3 by meso scale discovery relative to control; assay type: functional; parameters: scale not given: the % may be the effect or the level left; conditions: time 3 day; method in brief: as §2
Cytochrome P450 1A2 = target: T1, Cytochrome P450 1A2 (Homo sapiens, UniProt P05177); test: Inhibition of recombinant CYP1A2 (unknown origin) by fluorescence-based assay; assay type: ADME
T1 sequence (P05177 whole entry): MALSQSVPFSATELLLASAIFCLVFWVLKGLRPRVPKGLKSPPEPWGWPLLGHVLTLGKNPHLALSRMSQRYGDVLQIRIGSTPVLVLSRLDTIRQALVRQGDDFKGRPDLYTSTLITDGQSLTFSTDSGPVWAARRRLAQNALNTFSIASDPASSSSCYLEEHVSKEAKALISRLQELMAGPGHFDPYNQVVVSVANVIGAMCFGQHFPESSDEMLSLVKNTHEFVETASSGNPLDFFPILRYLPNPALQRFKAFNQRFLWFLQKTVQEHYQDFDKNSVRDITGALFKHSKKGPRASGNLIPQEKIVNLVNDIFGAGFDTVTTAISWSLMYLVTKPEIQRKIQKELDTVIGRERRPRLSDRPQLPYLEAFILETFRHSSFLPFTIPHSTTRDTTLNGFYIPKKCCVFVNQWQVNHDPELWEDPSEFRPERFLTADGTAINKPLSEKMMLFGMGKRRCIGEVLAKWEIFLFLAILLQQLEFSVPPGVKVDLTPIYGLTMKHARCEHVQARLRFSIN
Method in brief: (§3)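 Recombinant CYP isoforms (five tested) screened for inhibition in fluorescence-based assays; IC50 in μM.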

[12] = In vivo modulation of gamma secretase in transgenic J20 mouse overexpressing human APP assessed as reduction in plasma amyloid beta38 level at 50 mg/kg, po administered via gavage for 3 consecutive days and measured after 4 hrs post last dose on day 3 by meso scale discovery relative to control; assay type: functional; parameters: scale not given: the % may be the effect or the level left; conditions: time 3 day; method in brief: as §2
[13] = In vivo modulation of gamma secretase in transgenic J20 mouse overexpressing human APP assessed as reduction in plasma amyloid beta40 level at 100 mg/kg, po administered via gavage for 3 consecutive days and measured after 4 hrs post last dose on day 3 by meso scale discovery relative to control; assay type: functional; parameters: scale not given: the % may be the effect or the level left; conditions: time 3 day; method in brief: as §2
Cytochrome P450 2C9 = Cytochrome P450 2C9 (Homo sapiens, UniProt P11712); test: Inhibition of recombinant CYP2C9 (unknown origin) by fluorescence-based assay; assay type: ADME; method in brief: as §3
[14] = Cmax in CD-1 mouse at 1 mg/kg, iv administered as single dose measured up to 24 hrs; assay type: ADME, organism-based; parameters: route intravenous, dose 1 mg/kg, time <=24; conditions: in vivo
Method in brief: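 Male CD-1 mice, 6–8 weeks old, single dose by tail vein (1 mg/kg, 3% NMP/45% PEG300/12% ethanol/40% water) or oral gavage (5 mg/kg, 5% NMP/95% PEG300). Retro-orbital plasma sampled 0.083 (iv only) to 24 h, n=3/timepoint, and analysed by HPLC/MS/MS. Non-compartmental analysis. Half-life taken from the terminal phase using ≥3 non-zero points after Tmax.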

Gamma-secretase [15] = test: Modulation of gamma secretase in human SH-SY5Y cells overexpressing wild type APP751 assessed as effect on amyloid beta40 level by meso scale discovery; assay type: cell-based

Chain of Cytochrome P450 2C9 (P11712 whole entry): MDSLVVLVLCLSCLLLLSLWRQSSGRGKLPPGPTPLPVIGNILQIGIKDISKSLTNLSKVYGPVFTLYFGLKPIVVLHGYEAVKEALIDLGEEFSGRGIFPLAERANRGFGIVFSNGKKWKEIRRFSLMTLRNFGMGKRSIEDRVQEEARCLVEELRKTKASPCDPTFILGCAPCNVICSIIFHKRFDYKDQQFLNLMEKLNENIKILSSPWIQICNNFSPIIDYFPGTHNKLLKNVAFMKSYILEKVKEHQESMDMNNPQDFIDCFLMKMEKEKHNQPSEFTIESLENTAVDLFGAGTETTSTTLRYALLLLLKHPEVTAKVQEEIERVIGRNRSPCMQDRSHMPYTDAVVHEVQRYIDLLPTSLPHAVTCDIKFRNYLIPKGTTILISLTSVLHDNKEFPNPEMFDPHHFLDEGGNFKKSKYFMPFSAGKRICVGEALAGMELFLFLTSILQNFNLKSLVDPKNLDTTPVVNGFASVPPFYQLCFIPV

| Compound | BPR [1] | BPR [2] | Activity [3] [%] | IC50 (Gamma-secretase [4]) [nM] | Activity [5] [%] | BPR [6] | Tmax [7] [min] | solubility kinetic [8] [µM] | Activity [9] [%] | Vdss [10] [L/kg] | Activity [11] [%] | IC50 (Cytochrome P450 1A2) [nM] | Activity [12] [%] | Activity [13] [%] | IC50 (Cytochrome P450 2C9) [nM] | Cmax [14] [ng/mL] | IC50 (Gamma-secretase [15]) [nM] |
| --- | --- | --- | --- | --- | --- | --- | --- | --- | --- | --- | --- | --- | --- | --- | --- | --- | --- |
| COc1nc(-c2csc(Nc3c4c(nn3CCF)CCCC4)n2)ccc1-n1cnc(C)c1 | 0.57 | 0.68 | 11 | 14 | 18 | 0.53 | 60 | 15 (≈ 6.8 µg/mL) | 45 | 2.826 | 36 | > 100000 | 33 | 46 | 6800 | 309 | 100 |
| CCn1nc2c(c1Nc1nc(-c3ccc(-n4cnc(C)c4)c(OC)n3)cs1)CCC2 | 0.46 | 0.4 | 19 | 19 | 29 | 0.37 | 15 | 7.8 (≈ 3.29 µg/mL) | 50 | 2.234 | 31 | > 100000 | 27 | 68 | > 100000 | 549 | 209 |
